# Laboratory results as given in ChEMBL document CHEMBL2069239, “High DNA affinity of a series of peptide linked diaromatic guanidinium-like derivatives” (J Med Chem, 2012).
# Calls of active or inactive are those of the source. The calls are words filed in the database; no cut-off is given here.
# Experiments:
# Nucleic Acid [1] = assay: Binding affinity to (AT)4 DNA by SPR analysis; format: nucleic-acid assay
# Procedure, shortened: (§1)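 Biosensor analysis against three immobilized DNA hairpin duplexes in degassed MES buffer (10 mM MES, 1 mM EDTA, 92 mM NaCl, 0.0005% v/v P20, pH 6.25) at 25 °C. A ligand concentration series was injected at 20 μL/min for 5 min, then dissociated for 5 min, with NaCl/NaOH regeneration. K was fitted from steady-state RU versus free ligand using a two-site binding equation.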
# Nucleic Acid [2] = assay: Binding affinity to (GC)4 DNA by SPR analysis; format: nucleic-acid assay; procedure, shortened: as §1
# Nucleic Acid [3] = assay: Binding affinity to poly(dA.dT)2 DNA in phosphate buffer by ITC analysis; format: nucleic-acid assay
# Procedure, shortened: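 Calorimetric titration at 25 °C of 2.48 mM compound in 10 mM phosphate buffer into poly(dA·dT)2 in the cell (2 mM). There were 29 injections, spaced 300 s apart. Heat per injection was obtained by integrating the power peak area over time.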
# Nucleic Acid [4] = assay: Binding affinity to DNA assessed as large induced CD signal at 0.5 mM by circular dichroism study; format: nucleic-acid assay
# Nucleic Acid [5] = assay: Binding affinity to AATT DNA by SPR analysis; format: nucleic-acid assay; procedure, shortened: as §1
# Nucleic Acid [6] = assay: Binding affinity to poly(dA.dT)2 DNA in phosphate buffer assessed as change in melting temperature by thermal denaturation assay
# Nucleic Acid [7] = assay: Binding affinity to poly(dA.dT)2 DNA assessed as large induced CD signal at 0.5 mM by circular dichroism study; format: nucleic-acid assay
# Nucleic Acid [8] = assay: Binding affinity to Salmon sperm DNA in phosphate buffer assessed as change in melting temperature by thermal denaturation assay; format: nucleic-acid assay; conditions: Salmonidae
# Procedure, shortened: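 UV melting of salmon sperm DNA (150 μM base) with compound (15 μM), giving a compound:base ratio of 0.1, in 10 mM sodium phosphate buffer at pH 7. Absorbance at 260 nm was followed from 20 to 90 °C at 1 °C/min, collecting five points per °C, in a 1 cm quartz cell.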
# Nucleic Acid [9] = assay: Binding affinity to poly(dA).poly(dT) DNA in MES buffer assessed as change in melting temperature by thermal denaturation assay; format: nucleic-acid assay
SMILES,K (Nucleic Acid [1]),K (Nucleic Acid [2]),K (Nucleic Acid [3]),Activity (Nucleic Acid [4]),K (Nucleic Acid [5]),ΔTm (Nucleic Acid [6]),Activity (Nucleic Acid [7]),ΔTm (Nucleic Acid [8]),Activity (Nucleic Acid [6]),Activity (Nucleic Acid [9])
O=C(Nc1ccc(NC2=NCCN2)cc1)c1ccc(NC2=NCCN2)cc1,47.7 ×10⁵ /M,< 1 ×10⁵ /M,4.9 ×10⁵ /M,Active,93.7 ×10⁵ /M,29 °C,Active,12.5 °C,–,–
Nc1ccc2cc3ccc(N)cc3nc2c1,12.2 ×10⁵ /M,6.5 ×10⁵ /M,–,–,5.7 ×10⁵ /M,–,–,–,–,–
N=C(N)Nc1ccc(NC(=O)c2ccc(NC(=N)N)cc2)cc1,18 ×10⁵ /M,< 1 ×10⁵ /M,–,Active,71 ×10⁵ /M,20 °C,Active,11 °C,–,–
Nc1ccc(C(=O)Nc2ccc(NC3=NCCN3)cc2)cc1,–,–,–,–,–,–,–,2 °C,inactive,inactive
N=C(N)Nc1ccc(C(=O)c2ccc(N=C3NCCN3)cc2)cc1,–,–,–,–,2.7 ×10⁵ /M,–,–,–,–,–
N=C(N)Nc1ccc(NC(=O)c2ccc(N)cc2)cc1,–,–,–,–,–,–,–,1 °C,inactive,inactive
N=C(N)Nc1ccc(Nc2ccc(N=C3NCCN3)cc2)cc1,–,< 1 ×10⁵ /M,–,–,6.4 ×10⁵ /M,–,–,–,–,–
N=C(N)Nc1ccc(NC(=O)c2ccc(NC3=NCCN3)cc2)cc1,–,–,1.54 ×10⁵ /M,Active,–,26.1 °C,Active,10 °C,–,–
